Columns and labels:
[1] = Cytotoxicity in HEK293 cells; format: cell-based; conditions: human
Method in brief: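 HEK293 cells (ATCC CRL-1573) counted by haemocytometer and seeded at 5000 cells/well into compound-containing plates in DMEM plus 10% FBS. Incubated 20 h at 37 °C, 5% CO2. Resazurin added (25 μg/mL final) for a further 3 h, then fluorescence read at ex 530/em 590 nm. Percent inhibition calculated against media-only and untreated-cell controls. CC50 fitted from dose-response curves with variable bottom, top and slope.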

[2] = tested on: human red blood cells (RBC); test: Haemolytic activity in human red blood cells; format: cell-based; conditions: 1 h, 37 °C
Method in brief: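 Human whole blood washed three times with 3 volumes of 0.9% NaCl, counted by haemocytometer, and resuspended in saline. Cells added to compound-containing plates, shaken 10 min, then incubated 1 h at 37 °C. Plates centrifuged at 1000 × g for 10 min to pellet cells and debris. Haemolysis read as supernatant absorbance at 405 nm.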

Row | Structure (SMILES) | CC50 at 20 h [1] | RBC (HC10), concentration at 10% haemolytic activity [2]
1 | O=C(CCCCCCCCCC[P+](c1ccccc1)(c1ccccc1)c1ccccc1)Nc1ccc(O)c(O)c1 [Compound 11e, (11-((3,4-dihydroxyphenyl)amino)-11-oxoundecyl)triphenylphosphonium bromide] | 22.4 µg/mL | 
2 | CC[C@H](C)[C@H](NC(=O)CN)C(=O)NCC(=O)N[C@@H](C)C(=O)N[C@H](C(=O)N[C@@H](CC(C)C)C(=O)N[C@@H](CCCCN)C(=O)N[C@H](C(=O)N[C@@H](CC(C)C)C(=O)N[C@H](C(=O)N[C@H](C(=O)NCC(=O)N[C@@H](CC(C)C)C(=O)N1CCC[C@H]1C(=O)N[C@@H](C)C(=O)N[C@@H](CC(C)C)C(=O)N[C@H](C(=O)N[C@@H](CO)C(=O)N[C@@H](Cc1c[nH]c2ccccc12)C(=O)N[C@H](C(=O)N[C@@H](CCCCN)C(=O)N[C@@H](CCCNC(=N)N)C(=O)N[C@@H](CCCCN)C(=O)N[C@@H](CCCNC(=N)N)C(=O)N[C@@H](CCC(N)=O)C(=O)N[C@@H](CCC(N)=O)C(N)=O)[C@@H](C)CC)[C@@H](C)CC)[C@@H](C)O)[C@@H](C)O)C(C)C)C(C)C [Mellitin, melittin] |  | 2.7 µg/mL
